Data: ChEMBL document CHEMBL4837200, “Discovery of Orally Bioavailable Purine-Based Inhibitors of the Low-Molecular-Weight Protein Tyrosine Phosphatase” (J Med Chem, 2021)
The source made the active and inactive calls. The rule behind the calls is not given here.

What was measured:
[1] = biological target: T1, Low molecular weight phosphotyrosine protein phosphatase (Homo sapiens, UniProt P24666); assay: Inhibition of recombinant human LMPTP-A using OMFP or pNPP as substrate by fluorescence assay
T1 sequence (P24666 whole entry): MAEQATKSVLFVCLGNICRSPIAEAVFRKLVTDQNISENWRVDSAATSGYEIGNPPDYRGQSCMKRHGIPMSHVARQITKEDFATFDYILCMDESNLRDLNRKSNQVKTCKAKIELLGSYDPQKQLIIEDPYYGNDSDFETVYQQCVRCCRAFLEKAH
Procedure, shortened: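 Recombinant human LMPTP-A in 50 mM Bis-Tris pH 6.0, 1 mM DTT, 0.01% Triton X-100, 37°C. With OMFP, fluorescence followed continuously (ex 485/em 525 nm). With pNPP, reaction stopped with 2 volumes 1 M NaOH and absorbance read at 405 nm. IC50 from inhibitor concentration vs % enzyme activity plots; n=4 unless otherwise noted.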

[2] = Oral bioavailability in C57BL/6 mouse at 10 mg/kg measured upto 24 hrs by LC-MS/MS analysis; assay type: ADME, organism-based; details: in vivo
[3] = Volume of distribution in C57BL/6 mouse at 2 mg/kg, iv measured upto 24 hrs by LC-MS/MS analysis; assay type: ADME, organism-based; details: in vivo
[4] = Cmax in C57BL/6 mouse at 10 mg/kg, po measured upto 24 hrs by LC-MS/MS analysis; assay type: ADME, organism-based; design: route oral, dose 10 mg/kg, time <=24; details: in vivo
[5] = AUC in C57BL/6 mouse at 10 mg/kg, po measured upto 24 hrs by LC-MS/MS analysis; assay type: ADME, organism-based; design: route oral, dose 10 mg/kg, time <=24; details: in vivo
[6] = Half life in C57BL/6 mouse at 10 mg/kg, po measured upto 24 hrs by LC-MS/MS analysis; assay type: ADME, organism-based; details: in vivo
Mus musculus [7] = assay: Reversal of high fat diet induced diabetes in B6 mouse assessed as increase in insulin-stimulated IR tyrosine phosphorylation in liver at 30 mg/kg/day, po administered for 2 weeks by ELISA; assay type: functional, organism-based
Procedure, shortened: (§1)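 Male C57BL/6 littermates fed 60 kcal% fat chow for 3 months from 1-2 months of age; DIO mice ≥35 g given HFD containing 0.03% w/w compound (about 30 mg/kg/day) or HFD alone for 2 weeks. HFD n=8; treated n=9.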

[8] = Plasma protein binding in mouse; assay type: ADME, cell-free
Mus musculus [9] = assay: Reversal of high fat diet induced diabetes in B6 mouse assessed as improved glucose tolerance at 30 mg/kg/day, po administered for 2 weeks followed by 13 hrs fasting and measured by IPGTT; assay type: functional, organism-based; procedure, shortened: as §1
[10] = Microsomal stability in mouse liver microsomes assessed as parent compound remaining measured after 1 hr; assay type: ADME, Microsome; details: read-out: Stabilty
[11] = biological target: T2, Low molecular weight phosphotyrosine protein phosphatase (Homo sapiens) (UniProt P24666); assay: Inhibition of LMPTP in human HepG2 cells assessed as increase in insulin-stimulated AKT Thr308 phosphorylation at 500 nM preincubated overnight followed by insulin stimulation for 5 mins by Western blotting analysis; assay type: cell-based
T2 sequence (whole entry): T1 sequence (P24666 whole entry)
Procedure, shortened: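 HepG2 cells grown in EMEM with 10% FBS plus penicillin/streptomycin. Serum-starved (0.1% FBS) overnight with DMSO or 500 nM compound, then stimulated with 10 nM bovine insulin for 5 min at 37°C with compound still present. Lysates probed by Western blot for pAKT Thr308, normalized to total AKT or GAPDH. 8 independent experiments.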

Mus musculus [12] = assay: Reversal of high fat diet induced diabetes in B6 mouse assessed as increase in insulin-stimulated AKT Thr308 phosphorylation in liver at 30 mg/kg/day, po administered for 2 weeks by Western blotting analysis; assay type: functional, organism-based; procedure, shortened: as §1
[13] = Microsomal stability in human liver microsomes assessed as parent compound remaining measured after 1 hr; assay type: ADME, Microsome; details: read-out: Stabilty
[14] = Plasma protein binding in human; assay type: ADME, cell-free
Mus musculus [15] = assay: Reversal of high fat diet induced diabetes in B6 mouse assessed as decrease in fasting insulin levels at 30 mg/kg/day, po administered for 2 weeks by ELISA; assay type: functional, organism-based; procedure, shortened: as §1
[16] = biological target: T2, Low molecular weight phosphotyrosine protein phosphatase (Homo sapiens); assay: Uncompetitive inhibition of recombinant human LMPTP-A using OMFP as substrate by Lineweaver-Burk plot analysis
Procedure, shortened: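 Recombinant human LMPTP-A at 20 nM acting on increasing OMFP concentrations with increasing inhibitor concentrations. Buffer was 50 mM Bis-Tris pH 6.0, 1 mM DTT, 0.01% Triton X-100 at 37°C. Fluorescence read continuously (ex 485/em 525 nm). Rates fitted to Michaelis-Menten and mixed-model inhibition equations and shown as Lineweaver-Burk plots. 3 independent experiments in triplicate.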

`Cc1cccc(-c2nc3c(N)ncn(Cc4c(Cl)cccc4Cl)c-3n2)c1` showed an IC50 [1] of 87 nM.
Molecule `Nc1ncn(Cc2c(Cl)cccc2Cl)c2ncnc1-2` has an F [2] of 66%, a Vd [3] of 3.01 L/kg and a Cmax [4] of 5018 ng/mL. For the same molecule, the IC50 [1] was 239 nM, the AUC [5] was 18544 ng·h/mL and the t1/2 [6] was 4.71 h.
With `Nc1ncn(Cc2ccccc2Cl)c2ncnc1-2` the IC50 [1] was 1930 nM.
In the case of `Nc1ncn(Cc2c(Cl)cncc2Cl)c2ncnc1-2`, the Activity (Mus musculus [7]) is reported as “Active”, the F [2] is reported as 100% and the Vd [3] is reported as 0.81 L/kg. For the same molecule, the PPB [8] was 89%, the Activity (Mus musculus [9]) was “Active” and the Cmax [4] was 8220 ng/mL. For the same molecule, the remaining at 1 h [10] was > 90%, the inhibition [11] was “Active” and the Activity (Mus musculus [12]) was “Active”. The IC50 [1] was 83 nM, the AUC [5] was 9501 ng·h/mL and the remaining at 1 h [13] was > 90%. For the same molecule, the PPB [14] was 88%, the Activity (Mus musculus [15]) was “Active” and the t1/2 [6] was 0.71 h.
With `Nc1ncn(Cc2c(Cl)cccc2Cl)c2nc(-c3ccc(Cl)cc3)nc1-2` the IC50 [1] was 288 nM.
Molecule `Cc1ccc(-c2nc3c(N)ncn(Cc4c(Cl)cccc4Cl)c-3n2)cc1` has an IC50 [1] of 119 nM.
Work on `Nc1ncn(Cc2ccc(Cl)cc2Cl)c2ncnc1-2` yielded an IC50 [1] of 1020 nM.
With `Nc1ncn(Cc2c(Cl)cccc2Cl)c2nc(-c3ccc(F)cc3)nc1-2` the IC50 [1] was 117 nM.
`Nc1ncn(Cc2c(Cl)cccc2Cl)c2nc(-c3ccccc3)nc1-2` showed an IC50 [1] of 104 nM.
Molecule `Cc1ccccc1-c1nc2c(N)ncn(Cc3c(Cl)cncc3Cl)c-2n1` has an F [2] of 3%, a Vd [3] of 4.04 L/kg and a Cmax [4] of 17 ng/mL. For the same molecule, the IC50 [1] was 6 nM, the AUC [5] was 38 ng·h/mL and the t1/2 [6] was 1.55 h.
In the case of `Nc1ncn(Cc2c(Cl)cccc2Cl)c2nc(-c3ccccc3Cl)nc1-2`, the IC50 [1] is reported as 171 nM.
In the case of `Cc1cccc(C)c1Cn1cnc(N)c2ncnc1-2`, the IC50 [1] is reported as 3430 nM.
`Nc1ncn(Cc2c(Cl)cccc2Cl)c2nc(-c3cccc(Cl)c3)nc1-2` gave an IC50 [1] of 380 nM.
In the case of `COc1ccccc1-c1nc2c(N)ncn(Cc3c(Cl)cccc3Cl)c-2n1`, the IC50 [1] is reported as 106 nM.
With `Nc1ncn(Cc2c(Cl)cccc2Cl)c2nc(-c3cccc(F)c3)nc1-2` the IC50 [1] was 239 nM.
With `N#Cc1ccccc1-c1nc2c(N)ncn(Cc3c(Cl)cccc3Cl)c-2n1` the IC50 [1] was 245 nM.
Molecule `Nc1ncn(Cc2c(Cl)cccc2Cl)c2nc(Cl)nc1-2` has an IC50 [1] of 27800 nM.
Work on `Nc1ncn(Cc2cccc(Cl)c2)c2ncnc1-2` yielded an IC50 [1] of 18500 nM.
Work on `Cc1ccccc1-c1nc2c(N)ncn(Cc3c(Cl)cccc3Cl)c-2n1` yielded an F [2] of 19%, a Vd [3] of 2.75 L/kg and a Cmax [4] of 134 ng/mL. For the same molecule, the IC50 [1] was 20 nM, the AUC [5] was 312 ng·h/mL and the inhibition [16] was “Active”. For the same molecule, the t1/2 [6] was 1.35 h.
Molecule `Nc1ncn(Cc2c(Cl)cccc2Cl)c2nc(-c3ccccc3F)nc1-2` has an IC50 [1] of 147 nM.
`Nc1ncn(Cc2ccc(Cl)cc2)c2ncnc1-2` showed an IC50 [1] of 19400 nM.
Molecule `Cc1nc2c(N)ncn(Cc3c(Cl)cccc3Cl)c-2n1` has an IC50 [1] of 306 nM.
Work on `Nc1ncn(Cc2ccccc2)c2ncnc1-2` [3-BENZYLADENINE] yielded an IC50 [1] of 13600 nM.
Work on `Nc1ncn(Cc2c(Cl)cccc2Cl)c2nc(Br)nc1-2` yielded an IC50 [1] of 17600 nM.
